# Test results: ChEMBL document CHEMBL3797186, “Single Residue Substitutions That Confer Voltage-Gated Sodium Ion Channel Subtype Selectivity in the NaV1.7 Inhibitory Peptide GpTx-1” (J Med Chem, 2016)
# Positions of bridges follow the written chain, without caps; N, C: chain ends. Residues, ends and D or L forms follow the SMILES beside them.
# Target: Sodium channel protein type 5 subunit alpha (Homo sapiens, UniProt Q14524)
# Test: Inhibition of human Nav1.5 expressed in HEK293 cells assessed as inward peak current by ion-works quattro patch clamp electrophysiology method
# Format: cell-based
# How it was run: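 Stable HEK293 line expressing human NaV1.5, recorded by population patch clamp on the IonWorks Quattro.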
# Sodium channel protein type 5 subunit alpha, sequence (Q14524 whole entry): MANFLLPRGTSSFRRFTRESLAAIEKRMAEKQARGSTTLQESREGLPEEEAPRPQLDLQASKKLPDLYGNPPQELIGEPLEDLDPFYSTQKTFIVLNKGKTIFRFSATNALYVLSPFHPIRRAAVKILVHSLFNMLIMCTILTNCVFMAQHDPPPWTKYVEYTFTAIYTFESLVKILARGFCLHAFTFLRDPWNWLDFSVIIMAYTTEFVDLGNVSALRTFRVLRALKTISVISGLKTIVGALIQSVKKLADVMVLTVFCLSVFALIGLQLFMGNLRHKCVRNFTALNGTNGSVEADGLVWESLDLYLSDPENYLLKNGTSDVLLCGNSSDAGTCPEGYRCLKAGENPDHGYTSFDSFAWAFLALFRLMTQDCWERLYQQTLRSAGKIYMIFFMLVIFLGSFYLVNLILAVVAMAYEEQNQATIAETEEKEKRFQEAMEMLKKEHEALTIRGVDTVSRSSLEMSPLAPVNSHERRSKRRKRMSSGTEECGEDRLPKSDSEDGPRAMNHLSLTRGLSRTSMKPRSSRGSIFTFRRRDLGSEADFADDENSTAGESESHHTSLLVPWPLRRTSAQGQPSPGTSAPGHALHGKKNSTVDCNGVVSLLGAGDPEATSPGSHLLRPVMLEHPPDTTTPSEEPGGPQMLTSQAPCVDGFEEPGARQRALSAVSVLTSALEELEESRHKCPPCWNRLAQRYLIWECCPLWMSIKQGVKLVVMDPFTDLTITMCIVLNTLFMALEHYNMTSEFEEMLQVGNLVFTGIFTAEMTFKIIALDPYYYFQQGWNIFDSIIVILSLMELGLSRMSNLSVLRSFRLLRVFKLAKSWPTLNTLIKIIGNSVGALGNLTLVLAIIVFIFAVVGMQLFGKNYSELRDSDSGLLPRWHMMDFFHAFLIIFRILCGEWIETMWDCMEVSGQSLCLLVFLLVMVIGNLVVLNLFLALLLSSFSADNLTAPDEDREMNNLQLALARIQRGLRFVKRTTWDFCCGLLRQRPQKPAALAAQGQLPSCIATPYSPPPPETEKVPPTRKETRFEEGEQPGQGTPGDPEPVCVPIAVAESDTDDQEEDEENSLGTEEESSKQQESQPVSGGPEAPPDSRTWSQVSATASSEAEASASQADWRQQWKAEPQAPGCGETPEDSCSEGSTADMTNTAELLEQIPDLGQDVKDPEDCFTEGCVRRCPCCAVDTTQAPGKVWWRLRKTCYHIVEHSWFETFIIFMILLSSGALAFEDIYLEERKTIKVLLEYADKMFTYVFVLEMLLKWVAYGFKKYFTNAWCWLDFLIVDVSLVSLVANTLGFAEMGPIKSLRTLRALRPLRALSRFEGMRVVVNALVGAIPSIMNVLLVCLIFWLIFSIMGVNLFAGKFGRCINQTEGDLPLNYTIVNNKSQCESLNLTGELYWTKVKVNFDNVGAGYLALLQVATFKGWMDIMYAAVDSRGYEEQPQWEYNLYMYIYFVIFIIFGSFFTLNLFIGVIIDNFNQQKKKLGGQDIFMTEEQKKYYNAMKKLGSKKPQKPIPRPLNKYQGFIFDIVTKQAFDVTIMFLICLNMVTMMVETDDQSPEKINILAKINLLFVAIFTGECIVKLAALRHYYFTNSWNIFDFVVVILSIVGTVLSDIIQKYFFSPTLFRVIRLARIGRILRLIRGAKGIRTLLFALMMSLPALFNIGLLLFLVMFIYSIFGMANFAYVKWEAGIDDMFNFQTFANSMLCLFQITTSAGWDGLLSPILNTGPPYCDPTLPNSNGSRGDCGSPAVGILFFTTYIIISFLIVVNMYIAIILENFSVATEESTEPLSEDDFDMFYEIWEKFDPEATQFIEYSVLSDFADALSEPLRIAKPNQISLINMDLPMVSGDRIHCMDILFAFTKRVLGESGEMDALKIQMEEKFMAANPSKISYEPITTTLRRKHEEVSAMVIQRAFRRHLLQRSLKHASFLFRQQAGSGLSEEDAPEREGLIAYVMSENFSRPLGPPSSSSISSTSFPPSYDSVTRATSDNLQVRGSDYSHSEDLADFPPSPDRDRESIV
row,SMILES,IC50 [µM]
1,"CSCC[C@@H]1NC(=O)[C@H](Cc2ccccc2)NC(=O)CNC(=O)[C@H](CC(C)C)NC(=O)[C@@H](NC(=O)[C@@H](N)CC(=O)O)CSSC[C@@H]2NC(=O)[C@@H]3CSSC[C@@H](C(=O)N[C@@H](CCCCN)C(=O)N[C@@H](Cc4ccc(O)cc4)C(=O)N[C@H](C(=O)N[C@@H](Cc4ccccc4)C(N)=O)C(C)C)NC(=O)[C@H](Cc4c[nH]c5ccccc45)NC(=O)[C@H](CCCCN)NC(=O)[C@H](Cc4cnc[nH]4)NC(=O)[C@H]([C@@H](C)O)NC(=O)[C@H](CCCNC(=N)N)NC(=O)[C@H](CO)NC(=O)[C@H](CSSC[C@H](NC(=O)[C@H](CCCCN)NC(=O)[C@H](CCCNC(=N)N)NC1=O)C(=O)N[C@@H]([C@@H](C)O)C(=O)N1CCC[C@H]1C(=O)N[C@@H](CC(=O)O)C(=O)N[C@@H](CC(N)=O)C(=O)N[C@@H](CC(=O)O)C(=O)N[C@@H](CCCCN)C(=O)N3)NC(=O)[C@H](C(C)C)NC(=O)[C@H](CC(C)C)NC(=O)[C@H](CC(N)=O)NC(=O)[C@@H]1CCCN1C(=O)[C@H](CCCNC(=N)N)NC2=O (H-DCLGFMRKCTPDNDKCCRPNLVCSRTHKWCKYVF-NH2; disulfide 2-17, 9-23, 16-30)",> 5
2,"CC[C@H](C)[C@@H]1NC(=O)[C@@H]2CSSC[C@@H]3NC(=O)[C@H](C(C)C)NC(=O)[C@H](CC(C)C)NC(=O)[C@H](CC(N)=O)NC(=O)[C@@H]4CCCN4C(=O)[C@H](CCCNC(=N)N)NC(=O)[C@H](CSSC[C@H](NC(=O)[C@@H](N)CC(=O)O)C(=O)N[C@@H](CC(C)C)C(=O)NCC(=O)N[C@@H](CCCNC(=N)N)C(=O)N[C@@H](CCSC)C(=O)N[C@@H](CCCNC(=N)N)C(=O)N[C@@H](CCCCN)C(=O)N2)NC(=O)[C@H](CSSC[C@@H](C(=O)N[C@@H](CCCCN)C(=O)N[C@@H](Cc2ccc(O)cc2)C(=O)N[C@H](C(=O)N[C@@H](Cc2ccccc2)C(N)=O)C(C)C)NC(=O)[C@H](Cc2c[nH]c4ccccc24)NC(=O)[C@H](CCCCN)NC(=O)[C@H](Cc2cnc[nH]2)NC(=O)[C@H]([C@@H](C)O)NC(=O)[C@H](CCCNC(=N)N)NC(=O)[C@H](CO)NC3=O)NC(=O)[C@H](CCCCN)NC(=O)[C@H](CC(=O)O)NC(=O)[C@H](CC(N)=O)NC(=O)[C@H](CC(=O)O)NC(=O)[C@@H]2CCCN2C1=O (H-DCLGRMRKCIPDNDKCCRPNLVCSRTHKWCKYVF-NH2; disulfide 2-17, 9-23, 16-30)",> 5
3,"CC[C@H](C)[C@@H]1NC(=O)[C@@H]2CSSC[C@@H]3NC(=O)[C@H](C(C)C)NC(=O)[C@H](CC(C)C)NC(=O)[C@H](CC(N)=O)NC(=O)[C@@H]4CCCN4C(=O)[C@H](CCCNC(=N)N)NC(=O)[C@H](CSSC[C@H](NC(=O)[C@@H](N)CC(=O)O)C(=O)N[C@@H](CC(C)C)C(=O)NCC(=O)N[C@@H](Cc4ccccc4)C(=O)N[C@@H](CCSC)C(=O)N[C@@H](CCCNC(=N)N)C(=O)N[C@@H](CCCCN)C(=O)N2)NC(=O)[C@H](CSSC[C@@H](C(=O)N[C@@H](CCCCN)C(=O)N[C@@H](Cc2ccc(O)cc2)C(=O)N[C@H](C(=O)N[C@@H](Cc2ccccc2)C(N)=O)C(C)C)NC(=O)[C@H](Cc2c[nH]c4ccccc24)NC(=O)[C@H](CCCCN)NC(=O)[C@H](Cc2c[nH]c4ccccc24)NC(=O)[C@H]([C@@H](C)O)NC(=O)[C@H](CCCNC(=N)N)NC(=O)[C@H](CO)NC3=O)NC(=O)[C@H](CCCCN)NC(=O)[C@H](CC(=O)O)NC(=O)[C@H](CC(N)=O)NC(=O)[C@H](CC(=O)O)NC(=O)[C@@H]2CCCN2C1=O (H-DCLGFMRKCIPDNDKCCRPNLVCSRTWKWCKYVF-NH2; disulfide 2-17, 9-23, 16-30)",> 5
4,"CC[C@H](C)[C@@H]1NC(=O)[C@@H]2CSSC[C@@H]3NC(=O)[C@H](C(C)C)NC(=O)[C@H](CC(C)C)NC(=O)[C@H](CC(N)=O)NC(=O)[C@@H]4CCCN4C(=O)[C@H](CCCNC(=N)N)NC(=O)[C@H](CSSC[C@H](NC(=O)[C@@H](N)CC(=O)O)C(=O)N[C@@H](CC(C)C)C(=O)NCC(=O)N[C@@H](Cc4ccccc4)C(=O)N[C@@H](CCSC)C(=O)N[C@@H](CCCNC(=N)N)C(=O)N[C@@H](CCCCN)C(=O)N2)NC(=O)[C@H](CSSC[C@@H](C(=O)N[C@@H](CCCCN)C(=O)N[C@@H](Cc2ccc(O)cc2)C(=O)N[C@H](C(=O)N[C@@H](Cc2ccccc2)C(N)=O)C(C)C)NC(=O)[C@H](Cc2c[nH]c4ccccc24)NC(=O)[C@H](CCCCN)NC(=O)[C@H](Cc2c[nH]cn2)NC(=O)[C@H]([C@@H](C)O)NC(=O)[C@H](CCCNC(=N)N)NC(=O)[C@H](CO)NC3=O)NC(=O)[C@H](CCC(=O)O)NC(=O)[C@H](CC(=O)O)NC(=O)[C@H](CC(N)=O)NC(=O)[C@H](CC(=O)O)NC(=O)[C@@H]2CCCN2C1=O (H-DCLGFMRKCIPDNDECCRPNLVCSRTHKWCKYVF-NH2; disulfide 2-17, 9-23, 16-30)",> 5
5,"CC[C@H](C)[C@@H]1NC(=O)[C@@H]2CSSC[C@@H]3NC(=O)[C@H](C(C)C)NC(=O)[C@H](CC(C)C)NC(=O)[C@H](CC(N)=O)NC(=O)[C@@H]4CCCN4C(=O)[C@H](CCCNC(=N)N)NC(=O)[C@H](CSSC[C@H](NC(=O)[C@@H](N)CC(=O)O)C(=O)N[C@@H](CC(C)C)C(=O)NCC(=O)N[C@@H](Cc4ccccc4)C(=O)N[C@@H](CCSC)C(=O)N[C@@H](CCCNC(=N)N)C(=O)N[C@@H](CCCCN)C(=O)N2)NC(=O)[C@H](CSSC[C@@H](C(=O)N[C@@H](CCCCN)C(=O)N[C@@H](CCCNC(=N)N)C(=O)N[C@H](C(=O)N[C@@H](Cc2ccccc2)C(N)=O)C(C)C)NC(=O)[C@H](Cc2c[nH]c4ccccc24)NC(=O)[C@H](CCCCN)NC(=O)[C@H](Cc2cnc[nH]2)NC(=O)[C@H]([C@@H](C)O)NC(=O)[C@H](CCCNC(=N)N)NC(=O)[C@H](CO)NC3=O)NC(=O)[C@H](CCCCN)NC(=O)[C@H](CC(=O)O)NC(=O)[C@H](CC(N)=O)NC(=O)[C@H](CC(=O)O)NC(=O)[C@@H]2CCCN2C1=O (H-DCLGFMRKCIPDNDKCCRPNLVCSRTHKWCKRVF-NH2; disulfide 2-17, 9-23, 16-30)",> 5
6,"CC[C@H](C)[C@@H]1NC(=O)[C@@H]2CSSC[C@@H]3NC(=O)[C@H](C(C)C)NC(=O)[C@H](CC(C)C)NC(=O)[C@H](CC(N)=O)NC(=O)[C@@H]4CCCN4C(=O)[C@H](CCCNC(=N)N)NC(=O)[C@H](CSSC[C@H](NC(=O)[C@@H](N)CC(=O)O)C(=O)N[C@@H](CC(C)C)C(=O)NCC(=O)N[C@@H](Cc4ccccc4)C(=O)N[C@@H](CCSC)C(=O)N[C@@H](CCCNC(=N)N)C(=O)N[C@@H](CCCCN)C(=O)N2)NC(=O)[C@H](CSSC[C@@H](C(=O)N[C@@H](CCCCN)C(=O)N[C@@H](Cc2ccc(O)cc2)C(=O)N[C@H](C(=O)N[C@@H](Cc2ccccc2)C(N)=O)C(C)C)NC(=O)[C@H](Cc2c[nH]c4ccccc24)NC(=O)[C@H](CCCCN)NC(=O)[C@H](CCCCN)NC(=O)[C@H]([C@@H](C)O)NC(=O)[C@H](CCCNC(=N)N)NC(=O)[C@H](CO)NC3=O)NC(=O)[C@H](CCCCN)NC(=O)[C@H](CC(=O)O)NC(=O)[C@H](CC(N)=O)NC(=O)[C@H](CC(=O)O)NC(=O)[C@@H]2CCCN2C1=O (H-DCLGFMRKCIPDNDKCCRPNLVCSRTKKWCKYVF-NH2; disulfide 2-17, 9-23, 16-30)",> 5
7,"CC[C@H](C)[C@@H]1NC(=O)[C@@H]2CSSC[C@@H]3NC(=O)[C@H](C(C)C)NC(=O)[C@H](CC(C)C)NC(=O)[C@H](CC(N)=O)NC(=O)[C@@H]4CCCN4C(=O)[C@H](CCCNC(=N)N)NC(=O)[C@H](CSSC[C@H](NC(=O)[C@@H](N)CC(=O)O)C(=O)N[C@@H](CC(C)C)C(=O)NCC(=O)N[C@@H](Cc4ccccc4)C(=O)N[C@@H](CCSC)C(=O)N[C@@H](CCCNC(=N)N)C(=O)N[C@@H](CCCCN)C(=O)N2)NC(=O)[C@H](CSSC[C@@H](C(=O)N[C@@H](CCCCN)C(=O)N[C@@H](Cc2ccc(O)cc2)C(=O)N[C@H](C(=O)N[C@@H](Cc2ccccc2)C(N)=O)C(C)C)NC(=O)[C@H](Cc2c[nH]c4ccccc24)NC(=O)[C@H](CCCCN)NC(=O)[C@H](Cc2cnc[nH]2)NC(=O)[C@H]([C@@H](C)O)NC(=O)[C@H](CCCNC(=N)N)NC(=O)[C@H](CO)NC3=O)NC(=O)[C@H](CCCCN)NC(=O)[C@H](CC(=O)O)NC(=O)[C@H](CCCCN)NC(=O)[C@H](CC(=O)O)NC(=O)[C@@H]2CCCN2C1=O (H-DCLGFMRKCIPDKDKCCRPNLVCSRTHKWCKYVF-NH2; disulfide 2-17, 9-23, 16-30)",> 5
8,CSCC[C@@H]1NC(=O)[C@H](Cc2ccccc2)NC(=O)CNC(=O)[C@H](CC(C)C)NC(=O)[C@@H](NC(=O)[C@@H](N)CC(=O)O)CSSC[C@@H]2NC(=O)[C@@H]3CSSC[C@@H](C(=O)N[C@@H](CCCCN)C(=O)N[C@@H](Cc4ccc(O)cc4)C(=O)N[C@H](C(=O)N[C@@H](Cc4ccccc4)C(N)=O)C(C)C)NC(=O)[C@H](Cc4c[nH]c5ccccc45)NC(=O)[C@H](CCCCN)NC(=O)[C@H](Cc4cnc[nH]4)NC(=O)[C@H]([C@@H](C)O)NC(=O)[C@H](CCCNC(=N)N)NC(=O)[C@H](CO)NC(=O)[C@H](CSSC[C@H](NC(=O)[C@H](CCCCN)NC(=O)[C@H](CCCNC(=N)N)NC1=O)C(=O)N[C@@H](Cc1ccccn1)C(=O)N1CCC[C@H]1C(=O)N[C@@H](CC(=O)O)C(=O)N[C@@H](CC(N)=O)C(=O)N[C@@H](CC(=O)O)C(=O)N[C@@H](CCCCN)C(=O)N3)NC(=O)[C@H](C(C)C)NC(=O)[C@H](CC(C)C)NC(=O)[C@H](CC(N)=O)NC(=O)[C@@H]1CCCN1C(=O)[C@H](CCCNC(=N)N)NC2=O,> 5
9,CC[C@H](C)[C@@H]1NC(=O)[C@@H]2CSSC[C@@H]3NC(=O)[C@H](C(C)C)NC(=O)[C@H](CC(C)C)NC(=O)[C@H](CC(N)=O)NC(=O)[C@@H]4CCCN4C(=O)[C@H](CCCNC(=N)N)NC(=O)[C@H](CSSC[C@H](NC(=O)[C@H](CC(=O)O)NC(=O)[C@@H](N)CCCNC(=N)N)C(=O)N[C@@H](CC(C)C)C(=O)NCC(=O)N[C@@H](Cc4ccccc4)C(=O)N[C@@H](CCSC)C(=O)N[C@@H](CCCNC(=N)N)C(=O)N[C@@H](CCCCN)C(=O)N2)NC(=O)[C@H](CSSC[C@@H](C(=O)N[C@@H](CCCCN)C(=O)N[C@@H](Cc2ccc(O)cc2)C(=O)N[C@H](C(=O)N[C@@H](Cc2ccccc2)C(N)=O)C(C)C)NC(=O)[C@H](Cc2c[nH]c4ccccc24)NC(=O)[C@H](CCCCN)NC(=O)[C@H](Cc2cnc[nH]2)NC(=O)[C@H]([C@@H](C)O)NC(=O)[C@H](CCCNC(=N)N)NC(=O)[C@H](CO)NC3=O)NC(=O)[C@H](CCCCN)NC(=O)[C@H](CC(=O)O)NC(=O)[C@H](CC(N)=O)NC(=O)[C@H](CC(=O)O)NC(=O)[C@@H]2CCCN2C1=O,> 5
